This is a sample that favours compounds with a hit; in the whole collection about 12% have one here.
RAM network inh: inhibitors of the yeast RAM network. S. cerevisiae dse1pr::URA3 reporter, 5-FOA growth OD615, 2 d; analog-sensitive cbk1-as2 kinase mutant strain. hit rate 1.8% among 190,000. inhibition, % at 50 µM;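 active means inhibition above a set limit, 3 SD over mean compound inhibition, cut at about 8.4% in these data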;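 further: 0% = DMSO-only wells with no growth and 100% = 10 µM 1-NA-PP1 full growth; inhibition rescues growth on 5-FOA so higher OD means more RAM inhibition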
ABCG2 inh: inhibitors of human ABCG2 transporter, ABCB1 counter-screen. hit rate 0.1% among 190,000. IgMXP3 cells, JC-1 efflux, flow cytometry. Q9UNQ0. inhibition, % at 6.6 µM;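 active means inhibition above 80%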;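 further: 0% = DMSO and 100% = nicardipine control wells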
Target sequence (Q9UNQ0 whole entry, looked up): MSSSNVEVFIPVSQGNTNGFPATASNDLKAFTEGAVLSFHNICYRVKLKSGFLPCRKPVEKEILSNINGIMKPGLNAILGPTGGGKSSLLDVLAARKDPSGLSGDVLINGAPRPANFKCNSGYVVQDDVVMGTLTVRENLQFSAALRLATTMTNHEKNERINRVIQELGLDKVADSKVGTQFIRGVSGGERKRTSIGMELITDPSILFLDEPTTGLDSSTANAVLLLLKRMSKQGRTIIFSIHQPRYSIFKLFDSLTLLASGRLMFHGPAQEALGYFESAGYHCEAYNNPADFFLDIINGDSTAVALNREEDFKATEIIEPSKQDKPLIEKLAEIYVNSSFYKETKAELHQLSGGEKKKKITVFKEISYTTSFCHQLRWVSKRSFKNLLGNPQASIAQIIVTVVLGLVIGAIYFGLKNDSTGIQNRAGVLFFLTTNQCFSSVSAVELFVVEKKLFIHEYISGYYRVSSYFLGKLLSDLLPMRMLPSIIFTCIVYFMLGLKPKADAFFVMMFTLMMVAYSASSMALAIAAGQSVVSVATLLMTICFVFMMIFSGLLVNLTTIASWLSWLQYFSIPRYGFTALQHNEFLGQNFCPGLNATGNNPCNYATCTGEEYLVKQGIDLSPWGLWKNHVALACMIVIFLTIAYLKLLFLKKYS
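Test system: IgMXP3 (ABCG2) plus far-red-tagged CCRF-Adr (ABCB1) cells. Reagent: JC-1 dye as substrate. Timing: 10 min exposure at 25 °C with rotation, no wash. Measured by: flow cytometric JC-1 green MFI at 530 nm. Read-out: percent efflux inhibition, scaled nicardipine 100% to DMSO 0%. Control set: nicardipine and DMSO wells.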
L major viab: inhibitors of Leishmania major promastigote growth; Leishmania major promastigotes, resazurin fluorescence viability; inhibition, % at 10 µM; hit rate 9% among 200,000; AID 1063; in the data active means inhibition above about 50%;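 further: promastigotes grown with compound for 44 hours at 28 °C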
ABCB1 block: inhibitors of human ABCB1 transporter, ABCG2 counter-screen; CCRF-Adr cells, JC-1 efflux, flow cytometry; inhibition, % at 6.6 µM; P08183; hit rate 0.067% among 190,000; in the data active means inhibition above about 40%;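 further: 0% = vehicle and 100% = reference inhibitor; higher value means more JC-1 retained so stronger ABCB1 efflux block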
WT yeast gro inh: growth inhibition of WT yeast, mitochondrial fusion screen. mitochondrial fusion phenotypic screen, WT strain. inhibition, % at 10 µM. hit rate 2.1% among 190,000; in the data active means inhibition above about 58%; tested in S. cerevisiae
* marks the source's active call; other numbers are inactive results; nt = no result shown.

SMILES | RAM network inh | ABCG2 inh | L major viab | ABCB1 block | WT yeast gro inh
Cc1ccc(N(CC(O)CN2CCOCC2)S(=O)(=O)c2ccc3ccccc3c2)cc1 (stereo not given) | 1 | 0 | 8 | 1 | -15
CCn1c2ccccc2c2cc(NC(=O)c3cc(OC)cc(OC)c3)ccc21 | 8.6* | -6 | 15 | 0 | 27
Cc1cc(N=Cc2c(O)n(-c3ccc(C)c(C)c3)c(=O)c3ccccc23)no1 | 2 | -2 | 54* | 1 | 2
Cc1ccc(NC(=O)COC(=O)c2cc(Cl)ccc2[N+](=O)[O-])c(C)c1 | 4 | 17 | -5 | 1 | -13
CCOC(=O)N1CCN(S(=O)(=O)c2ccc(C(=O)Nc3nnc(CC)o3)cc2)CC1 | 1 | 4 | 59* | 1 | -7
CCOC(=O)c1cc(-c2ccccc2)sc1NC(=O)COC(=O)c1ccc(Cl)c(S(N)(=O)=O)c1 | 6 | -3 | 91* | -1 | 5
O=C(Nc1ccccc1SCC1CSc2nc3ccccc3c(=O)n21)c1ccccc1 (stereo not given) | 1 | -1 | -8 | -3 | 11
Cc1ccc(C2CC(=O)Nc3c2ccc2ccccc32)cc1[N+](=O)[O-] (stereo not given) | 2 | 13 | 95* | 1 | 46
O=C(Nc1cc(C(F)(F)F)ccc1N1CCOCC1)c1cccs1 | 1 | 2 | -1 | 0 | -7
O=c1c(Cl)c(Cl)cnn1Cc1ccccc1Cl | 2 | 2 | 76* | 0 | 11
COc1ccc(-c2nc(C)sc2CC(=O)O)cc1OC | 0 | 5 | -7 | 0 | -3
COc1ccccc1N1CCN(c2ccc(-c3ccccc3)nn2)CC1 | 1 | 6 | 64* | 0 | 51
Cc1ccccc1Nc1c(-c2cccnc2)nc2cccc(C)n12 | -1 | 8 | 12 | 2 | 18
CO/C(N)=C(\C#N)N=Cc1ccccc1Cl | 2 | -2 | -1 | -1 | -3
C=C1C(=O)[C@@]23[C@H](O)C[C@@H]4C(C)(C)CC[C@H](O)[C@@]4(C)[C@@H]2CC[C@@H]1[C@H]3O | 0 | -1 | 100* | -1 | -12
Cc1ccccc1N1CCN(c2ncnc3scc(-c4cccs4)c23)CC1 | 5 | 6 | 35 | 1 | 65*
CC(C(=O)NCc1ccccn1)c1ccc([N+](=O)[O-])cc1 (stereo not given) | 1 | 2 | -1 | 3 | -1
COc1ccccc1N(C)S(=O)(=O)c1ccc(C(=O)OCC(N)=O)cc1 | 2 | 0 | 24 | 0 | 14
C=C(C)c1cccc(C(C)(C)NC(=O)Nc2ncccn2)c1 | 2 | 7 | 33 | 1 | 2
O=S(=O)([O-])CCC[n+]1c(/C=C\Nc2ccccc2)oc2ccc(-c3ccccc3)cc21 | 4 | -6 | -1 | -2 | 12
Cc1ccc(Cl)cc1NC(=S)N(CCCN1CCN(C)CC1)Cc1ccco1 | 1 | 3 | 21 | 1 | -10
c1ccc(Cn2c(CN3CCCC3)nc3ccccc32)cc1 | 0 | 0 | 4 | 0 | -7
COc1cccc(C(=O)Nc2cc(-c3cn4cccnc4n3)ccc2C)c1 | 1 | 2 | -3 | 0 | 1
Cc1ccc2c(c1)S/C(=C/c1ccc[n+](CCO)c1)N2C | 3 | 2 | 82* | 0 | 37
CCC(CC)C1C(C#N)=C(N)Oc2n[nH]c(C)c21 (stereo not given) | 1 | 1 | 99* | 0 | -9
SMILES | RAM network inh | ABCG2 inh | L major viab | ABCB1 block | WT yeast gro inh
O=C(NC(=S)NC1C2CC3CC(C2)CC1C3)C12CC3CC(CC(C3)C1)C2 (stereo not given) | 5 | 3 | 51* | 0 | 63*
C=CCc1cccc(CNc2nc3ccccc3n2CC)c1O | 0 | 8 | 15 | 1 | 11
Cc1ccc(Cc2c[nH]c(=S)s2)cc1 | 0 | 8 | -4 | 1 | 68*
CCOC(=O)c1ccccc1-c1csc(N)n1 | 1 | 22 | 0 | 3 | 3
CC(C)NCC(O)COc1c(F)cc(Br)cc1F (stereo not given) | 0 | 2 | 30 | 1 | 9
CCOC(=O)N1CCC(NCc2c(C(=O)N(C)Cc3ccccc3)nc3ccccn23)CC1 | 2 | 0 | 0 | 1 | 3
CCOC(=O)c1sc(NC(=O)Nc2cccc(Cl)c2)cc1C | 9.0* | 0 | 25 | -1 | 67*
CCCCN(C)S(=O)(=O)c1ccc(C(=O)Nc2nnc(-c3cccs3)o2)cc1 | 6 | 4 | 99* | 0 | 19
COc1ccc(S(=O)(=O)Nc2ccc(N3CCOCC3)nc2)cc1 | 4 | -2 | 0 | 0 | -13
Cn1cc(CN2CCCCC2CO)c(-c2ccc(Oc3ccccc3)cc2)n1 (stereo not given) | 2 | 3 | 63* | 2 | 8
CSc1nc(O)c(/C=C2\C=Nc3ccccc32)[nH]1 | 1 | -5 | 4 | -1 | 28
COc1cccc(Nc2nc(-c3cccs3)nc3ccccc23)c1 | 0 | -10 | 99* | -1 | 66*
CN1CCN(c2ccc(S(=O)(=O)N3CCCCC3)cc2NC(=O)c2ccc(F)cc2F)CC1 | 3 | 4 | 17 | 1 | -15
O=C(COC(=O)Cc1c(Cl)cccc1Cl)NCC1CCCO1 (stereo not given) | 0 | 3 | 0 | 1 | 12
COc1ccccc1CNC(=O)CSCc1cnn(-c2ccccc2)c1-n1cccc1 | 6 | 3 | -4 | 1 | 51
CCOC(=O)C(C)(C)NS(=O)(=O)c1ccc(Cl)c([N+](=O)[O-])c1 | 2 | 7 | 6 | 0 | -1
Cc1nc2c(ccc3nc(NC(=O)Cc4ccccc4)sc32)s1 | 11* | 7 | 11 | 1 | 57
CCOC(=O)c1cc(-c2ccccc2)sc1NC(=O)CN1C(=O)NC(CC)(c2ccc(F)cc2)C1=O (stereo not given) | 8 | nt | 28 | nt | 6
CN1c2ccccc2N(C)C1(C)c1cccc2ccccc12 | 3 | 8 | 35 | 0 | 9
COc1ccc(-c2nc(C#N)c(NCc3cccnc3)o2)cc1OC | -1 | 1 | 96* | 0 | -24
CCOC(=O)c1sc(NS(=O)(=O)c2ccccc2Cl)nc1C | 1 | 1 | -6 | 0 | -1
Cc1cccc(N=C2NC(=O)/C(=C3/C(=O)N(C)c4ccccc43)S2)c1C | 2 | 3 | 68* | 1 | 17
COc1ccc(Cl)cc1C(Nc1cccnc1)c1ccc2cccnc2c1O (stereo not given) | -1 | -4 | 62* | -2 | 7
Cc1nn(C)cc1C(C(=O)NC1CCCCC1)N(Cc1ccc(F)cc1)C(=O)c1cnccn1 (stereo not given) | 2 | 2 | 2 | 0 | -14
Cc1c(Cl)cccc1NC(=S)N(Cc1cccnc1)Cc1ccccc1Cl | 0 | 0 | 95* | 0 | 35
Cc1cc(C)c(N=Cc2c(O)n(-c3nccs3)c(=O)c3ccccc23)c(C)c1 | 3 | 11 | 9 | 4 | 12
O=[N+]([O-])c1cc(Cl)ccc1N1CCN(c2ccccc2O)CC1 | 0 | 1 | -1 | 1 | 75*
CCOC(=O)c1c(C)oc2c1c(C(c1ccccc1)N1CCOCC1)c(O)c1ccccc12 (stereo not given) | 3 | -1 | 36 | 0 | 67*

Bioassay records from PubChem.
